For 13 molecules, IC50, inhibition and minimal effective dose results are on record in ChEMBL document CHEMBL3407447, “Probing the molecular and structural elements of ligands binding to the active site versus an allosteric pocket of the human farnesyl pyrophosphate synthase” (Bioorg Med Chem Lett, 2015).

Each structure is given as a SMILES string. Activity calls are given as the source filed them. The rule behind the calls is not given here.

The target in one experiment is T1, Farnesyl pyrophosphate synthase (Homo sapiens, UniProt P14324).
T1 sequence (P14324 whole entry): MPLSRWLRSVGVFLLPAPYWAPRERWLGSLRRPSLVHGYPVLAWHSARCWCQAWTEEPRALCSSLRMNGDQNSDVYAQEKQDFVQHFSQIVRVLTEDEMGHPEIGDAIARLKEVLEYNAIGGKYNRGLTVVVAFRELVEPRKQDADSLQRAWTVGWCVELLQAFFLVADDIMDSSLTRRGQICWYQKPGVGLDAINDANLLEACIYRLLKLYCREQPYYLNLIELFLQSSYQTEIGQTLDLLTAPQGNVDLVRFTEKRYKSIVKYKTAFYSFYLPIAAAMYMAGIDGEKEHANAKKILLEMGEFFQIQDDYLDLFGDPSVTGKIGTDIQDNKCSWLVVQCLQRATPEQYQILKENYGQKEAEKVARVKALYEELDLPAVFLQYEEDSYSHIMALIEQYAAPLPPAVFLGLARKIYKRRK
Description: Inhibition of human FPPS.
Details: not given
In general, IC50 refers to the midpoint of a concentration-inhibition curve. Lower therefore signals inhibition by little substance. The molecule `CC(C)C(C)c1[nH]c2ccc(-c3ccccc3)cc2c1CC(P(=O)(O)O)P(=O)(O)O` (centres undefined) came in with an IC50 of 1.1 µM.

The target of another experiment is T2, Farnesyl pyrophosphate synthase (Homo sapiens) (UniProt P14324).
T2 sequence (whole entry): T1 sequence (P14324 whole entry)
Description: Inhibition of human FPPS at 10 uM.
Details: not given
Put shortly:
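Single fixed-concentration screen in the human FPPS enzyme inhibition assay, run alongside two known bisphosphonate inhibitors as positive controls.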
For the molecule `CC(C)C(C)c1[nH]c2ccc(-c3ccccc3)cc2c1CC(P(=O)(O)O)P(=O)(O)O` (centres undefined), the inhibition entry was “Active”. Turning to `CC(C)(C)c1[nH]c2ccccc2c1CC(P(=O)(O)O)P(=O)(O)O`, the inhibition result is “Active”. For `CC(c1[nH]c2ccccc2c1CC(P(=O)(O)O)P(=O)(O)O)C1CCCC1` (centres undefined), the inhibition entry was “Active”.

For the molecule `Cc1c(CC(P(=O)(O)O)P(=O)(O)O)c2ccccc2n1C`, the inhibition entry was “Active”. Still for that read-out and setting: the same measure for `Cn1c(NCC(P(=O)(O)O)P(=O)(O)O)nc2cccnc21`: “inactive”.

Regarding `CC(C)C(C)c1[nH]c2ccccc2c1CC(P(=O)(O)O)P(=O)(O)O` (centres undefined), the inhibition result is “Active”. Take `Cn1c(NCC(P(=O)(O)O)P(=O)(O)O)nc2ncccc21`: the inhibition result was “Active”.

On to `CCn1cc(CC(P(=O)(O)O)P(=O)(O)O)c2ccccc21`, for which the inhibition result is “Active”. With `CC(C)n1cc(CC(P(=O)(O)O)P(=O)(O)O)c2ccccc21`, the inhibition result is “Active”. As for `Cc1[nH]c2ccccc2c1CC(P(=O)(O)O)P(=O)(O)O`, the inhibition entry is “Active”. In the case of `Cn1cc(CC(P(=O)(O)O)P(=O)(O)O)c2ccccc21`, the inhibition result was “Active”.

The test system of the next experiment is Rattus norvegicus. Description: Reduction in hypercalcemia in sc dosed rat. Particulars: read-out: MED. It counts as functional.
As to `O.O=P(O)(O)C(O)(Cn1ccnc1)P(=O)(O)O` [ZOLEDRONIC ACID], the minimal effective dose is 0.03 mg/kg.

For the molecule `O=P(O)(O)C(O)(Cc1cnc2ccccn12)P(=O)(O)O` [MINODRONIC ACID], the minimal effective dose is 0.03 mg/kg.
